The values that follow come from paper PMC4958353 (Drug Design, Development and Therapy, 2016).

One data set in a line: in vitro. Conditions: human.
The subject of the next data set is M. tuberculosis H37Rv. Put plainly: microplate Alamar Blue assay, in vitro anti-TB activity. The data set is classed as cell-based. Conditions: Mycobacterium tuberculosis. Background: Resazurin is reduced to fluorescent resorufin, in cell work by metabolically active cells.
Data set [1] can be described thus: pKa by reverse-phase HPLC. The data set is classed as physicochemical.
Data set [2] is described as follows: human liver microsomal stability. Conditions: HLM incubation. The class given is in vitro ADME. In short, it runs like this: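 Test compound incubated with human liver microsomes. The percentage of parent compound remaining was read at 15 min, 30 min, 1 h and 2 h of incubation.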
For orientation: Microsomes from liver hold many membrane-bound enzymes, among them those of drug oxidation.

In the next data set the target is human serum albumin (Homo sapiens, UniProt P02768). Put plainly: protein binding by reverse-phase HPLC on human serum albumin column. The class given is in vitro ADME.
The conditions of data set [3]: compared with compound 10b (90.5%); cited from earlier work.

Converted amounts (≈) assume the structure as drawn. A value given as a limit tells only on which side of the number the result lay.

Chain of human serum albumin (P02768 25-609): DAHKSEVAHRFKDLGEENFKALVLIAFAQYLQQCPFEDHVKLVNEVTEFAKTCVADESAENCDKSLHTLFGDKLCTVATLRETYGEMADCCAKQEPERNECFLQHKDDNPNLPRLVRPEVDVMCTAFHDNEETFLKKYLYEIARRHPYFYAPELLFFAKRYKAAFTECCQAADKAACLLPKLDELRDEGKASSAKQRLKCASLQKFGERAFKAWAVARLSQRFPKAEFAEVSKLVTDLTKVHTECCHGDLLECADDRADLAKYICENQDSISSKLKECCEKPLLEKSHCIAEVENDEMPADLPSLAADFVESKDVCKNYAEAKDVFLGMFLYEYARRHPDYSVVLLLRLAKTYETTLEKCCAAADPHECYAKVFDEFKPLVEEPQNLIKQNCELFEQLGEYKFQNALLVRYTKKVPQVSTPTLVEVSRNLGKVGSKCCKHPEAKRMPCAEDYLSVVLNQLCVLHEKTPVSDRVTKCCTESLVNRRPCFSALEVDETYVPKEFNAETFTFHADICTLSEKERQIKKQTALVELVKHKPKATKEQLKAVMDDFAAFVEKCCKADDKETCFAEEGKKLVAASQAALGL

In “in vitro”, `NC(=O)C(CC(=O)c1cccc(Oc2ccccc2)c1)c1ccccc1` (centres unmarked) [Compound 5a, 4-Oxo-4-(3-phenoxyphenyl)-2-phenylbutanamide] returned a CC50 of more than 300 µg/mL. Besides, the minimal inhibitory concentration (MIC) – broadly, the smallest concentration in the dilution series that meets the test's criterion for growth inhibition – with M. tuberculosis H37Rv was more than 100 µg/mL.

The molecule `Cc1ccc(C(CC(=O)c2cccc(Oc3ccccc3)c2)C(N)=O)cc1` (centres unmarked) [Compound 5b, 4-Oxo-4-(3-phenoxyphenyl)-2-p-tolylbutanamide] had a CC50 in the data set “in vitro” of more than 300 µg/mL. The minimum inhibitory concentration (MIC) in the data set with M. tuberculosis H37Rv was more than 100 µg/mL.

Take `NC(=O)C(CC(=O)c1ccc(Oc2ccccc2)c(O)c1)c1ccccc1` (centres unmarked) [Compound 10a, 4-(3-Hydroxy-4-phenoxyphenyl)-4-oxo-2-phenylbutanamide]: the CC50 in “in vitro” was more than 300 µg/mL. Also, the MIC with M. tuberculosis H37Rv was 20 µg/mL (≈ 55.3 µM).

As for `Cc1ccc(C(CC(=O)c2ccc(Oc3ccccc3)c(O)c2)C(N)=O)cc1` (centres unmarked) [Compound 10b, 4-(3-Hydroxy-4-phenoxyphenyl)-4-oxo-2-p-tolylbutanamide], in data set [1], the pKa (in general, the negative logarithm of the acid dissociation constant) amounted to 7.59. Moreover, the CC50 in “in vitro” was more than 300 µg/mL. Besides, the Percentage remaining in data set [2] (15 minutes) is 70.18%; in data set [2] (30 minutes), 57.49%; in data set [2] (1 hour), 50.68%; in data set [2] (2 hours), 40.35%. In addition, on human serum albumin, the fraction unbound (commonly the share of the substance not bound to proteins or other matrix) was 0.095. Also, the minimum inhibitory concentration (MIC) against M. tuberculosis H37Rv came to 12.5 µg/mL (≈ 33.3 µM).

For `COc1ccc(C(CC(=O)c2ccc(Oc3ccccc3)c(O)c2)C(N)=O)cc1` (centres unmarked) [Compound 10c, 4-(3-Hydroxy-4-phenoxyphenyl)-2-(4-methoxyphenyl)-4-oxobutanamide], the CC50 in “in vitro” was found to be 261 µg/mL (≈ 666 µM). In the data set with M. tuberculosis H37Rv, this molecule had an MIC of 25 µg/mL (≈ 63.9 µM).

Turning to `NNC(=O)c1ccncc1` [Isoniazid, reference compound], in the data set with M. tuberculosis H37Rv, the MIC is 0.125 µg/mL (≈ 0.911 µM).

In the case of `Oc1cc(Cl)ccc1Oc1ccc(Cl)cc1Cl` [Triclosan, reference compound], the plasma protein binding entry in data set [3] is on record as “even higher than compound 10b”. Further, the CC50 in the data set “in vitro” is more than 300 µg/mL. In the data set with M. tuberculosis H37Rv, inhibition of growth (MIC) required 12.5 µg/mL (≈ 43.2 µM).
